Compounds with a hit are over-represented: about 3.8% of the library has one in this group of screens.
hERG rescue = hERG (human) protection from proarrhythmic block; Q12809; CHO-hERG, FluxOR thallium flux, dofetilide IC70 present; activation (rescue from dofetilide block), less the hit threshold, % at 10 µM; 0.51% of 310,000 active; AID 1511;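 active = activation above the mean of controls blocked by dofetilide plus 5 SD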;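 note: thallium influx through hERG after potassium depolarization seen as dye fluorescence rise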
KCNK3 block = human KCNK3 channel inhibition, primary screen; O14649; 0.84% of 340,000 active; CHO-KCNK3 thallium flux, FluxOR fluorescence; hits give low values; B-score at 10 µM;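 active = B-score under library mean minus 4 SD, starting fluorescence ratio at most library mean plus 5 SD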;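 note: more negative B-score means stronger inhibition of thallium flux through KCNK3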
Target sequence (O14649 whole entry, looked up): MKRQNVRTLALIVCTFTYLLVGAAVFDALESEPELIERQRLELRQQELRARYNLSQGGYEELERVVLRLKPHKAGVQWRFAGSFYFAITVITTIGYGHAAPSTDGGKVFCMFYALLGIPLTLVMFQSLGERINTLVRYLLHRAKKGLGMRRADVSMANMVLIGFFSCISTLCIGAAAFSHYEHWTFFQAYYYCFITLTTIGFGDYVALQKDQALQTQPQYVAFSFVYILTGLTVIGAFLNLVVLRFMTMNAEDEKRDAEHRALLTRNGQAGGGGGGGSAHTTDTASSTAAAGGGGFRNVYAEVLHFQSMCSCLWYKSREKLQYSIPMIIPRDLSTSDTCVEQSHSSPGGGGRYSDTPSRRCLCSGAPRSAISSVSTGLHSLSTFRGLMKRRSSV
KCNQ1 inh = human KCNQ1 channel inhibition; B-score at 10 µM; 1.3% of 310,000 active; CHO-K1 KCNQ1, FluxOR thallium flux fluorescence; hits give high values;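 active = compounds whose thallium flux B-score, printed positive for inhibition, exceeds three library SD while starting fluorescence stays within three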;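 note: channel opened by potassium depolarization with thallium stimulus after 20 min compound exposure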
Kir21 inh = blocks the mouse Kir2.1 inward-rectifier potassium channel; P35561; HEK293-Kir2.1, FluxOR thallium flux fluorescence; hits give low values; B-score at 10 µM; 0.85% of 310,000 active;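 active = fluorescence ratio B-score at or below minus 3 SD of library scores, with starting-brightness B-score within 2 SD, cut at about -4.2 in these data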;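 note: channel flux triggered by added potassium and thallium sulfate stimulus; B-score of peak minus minimum fluorescence over baseline after thallium stimulus; more negative B-score means stronger Kir2.1 block with less thallium influx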
KCNQ1 pot = potentiators or activators of human KCNQ1 potassium channel. CHO-K1 KCNQ1, thallium flux FluxOR fluorescence; hits give high values. B-score at 10 µM. 0.35% of 310,000 active. AID 2648;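 active = fluorescence ratio B-score, a plate-corrected score, at least three library SD, with initial intensity B-score within 5 SD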
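Assay system: stable KCNQ1 CHO-K1 line; medium: assay buffer, equal DMSO in all wells; timing: 90 min dye loading and 20 min compound exposure, both at room temperature; technique: kinetic FluxOR thallium fluorescence, 10-s 1-Hz baseline, 110-s post-stimulus read; read-out basis: B score of baseline-normalized fluorescence ratio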
KCNK9 block = inhibitors of human KCNK9 two-pore domain potassium channel; 1.2% of 310,000 active; Q9NPC2; B-score at 10 µM; HEK293 KCNK9, FluxOR thallium flux fluorescence; hits give low values;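 active = ratio B-score over 3 SD below the library mean, with starting fluorescence within 5 SD of its mean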;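 note: negative B-score means less thallium flux so channel inhibition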
Numbers without * were called inactive.

Results for CCN1CCN(CCOc2cccc(Oc3ccccc3)c2)CC1 ?
hERG rescue: -5; KCNK3 block: inactive; KCNQ1 inh: inactive; Kir21 inh: -4.5*; KCNQ1 pot: inactive; KCNK9 block: inactive

How did COc1cc(C(=O)N2c3ccccc3CCC2C)cc(OC)c1OC (stereo not drawn) do in these assays?
hERG rescue: -6; KCNK3 block: inactive; KCNQ1 inh: inactive; Kir21 inh: -0.31; KCNQ1 pot: inactive; KCNK9 block: inactive

What do the screens show for `COc1ccc(N2CC(C(=O)Nc3ccc(S(=O)(=O)Nc4nccs4)cc3)CC2=O)c(OC)c1` (stereo not drawn)?
KCNK3 block: inactive

How did Cc1cc[n+](-c2[nH]c(=O)sc2/C=N/NC([S-])=Nc2ccccc2)cc1C do in these assays?
hERG rescue: -10; KCNK3 block: inactive; KCNQ1 inh: inactive; Kir21 inh: 0; KCNQ1 pot: inactive; KCNK9 block: inactive

Results for CC(C)(C)C(=O)Nc1c2c(nn1-c1ccccc1)CSC2 ?
hERG rescue: -9; KCNK3 block: inactive; KCNQ1 inh: inactive; Kir21 inh: 0.49; KCNQ1 pot: inactive; KCNK9 block: inactive

How did Cc1ccc(NC(=O)CSc2nn(-c3ccc(Cl)cc3)c(=S)s2)cc1S(=O)(=O)N(C)C do in these assays?
hERG rescue: -11; KCNK3 block: inactive; KCNQ1 inh: 6*; Kir21 inh: -3; KCNQ1 pot: inactive; KCNK9 block: inactive

Results for CC(Sc1nnc(Cn2c(=O)sc3ccccc32)n1C)c1ccccc1 (stereo not drawn) ?
hERG rescue: -10; KCNK3 block: inactive; KCNQ1 inh: inactive; Kir21 inh: -4.2*; KCNQ1 pot: inactive; KCNK9 block: inactive

How did Cc1cc(C(=O)Nc2ccc([N+](=O)[O-])cn2)cs1 do in these assays?
hERG rescue: 3; KCNK3 block: inactive; KCNQ1 inh: inactive; Kir21 inh: -0.32; KCNQ1 pot: inactive; KCNK9 block: inactive

Results for N=C1/C(=C/c2coc3ccccc3c2=O)C(=O)N=C2SC(c3ccco3)=NN12 ?
hERG rescue: -26; KCNK3 block: inactive; KCNQ1 inh: 7*; Kir21 inh: -12; KCNQ1 pot: inactive; KCNK9 block: inactive

Results for CC(C)CC(=O)/C(=C/c1ccc(N(C)C)cc1)n1cncn1 ?
hERG rescue: -9; KCNK3 block: inactive; KCNQ1 inh: inactive; Kir21 inh: -1.6; KCNQ1 pot: inactive; KCNK9 block: inactive

How did CCCCCCCCCc1nc2sc3c(c2c(=O)n1NC(=O)c1ccc([N+](=O)[O-])cc1)CC(C)(C)OC3 do in these assays?
hERG rescue: -10; KCNK3 block: inactive; KCNQ1 inh: 7*; Kir21 inh: -0.18; KCNQ1 pot: inactive; KCNK9 block: inactive

What do the screens show for `O=C(/C=C/c1ccc(OC(F)F)cc1)Nc1cccc(S(=O)(=O)N2CCOCC2)c1`?
hERG rescue: -8; KCNK3 block: inactive; KCNQ1 inh: inactive; Kir21 inh: -0.13; KCNQ1 pot: inactive; KCNK9 block: inactive

How did CCOP(=O)(OCC)c1nc(-c2ccccc2)oc1NCc1ccccc1 do in these assays?
hERG rescue: -19; KCNK3 block: inactive; KCNQ1 inh: inactive; Kir21 inh: -1.5; KCNQ1 pot: inactive; KCNK9 block: inactive

Results for Cc1cc(NC(=O)C(Cl)Cl)cc2c1OCO2 ?
KCNK3 block: inactive

What do the screens show for `Cn1nc(C(F)(F)F)c2cc(NC(=O)OCc3ccc(C(C)(C)C)cc3)sc21`?
hERG rescue: -12; KCNK3 block: inactive; KCNQ1 inh: 7*; Kir21 inh: 0.55; KCNQ1 pot: inactive; KCNK9 block: inactive

What do the screens show for `O=C(Nc1cccc(F)c1)c1cccc2c1C(=O)N(C1CCCCC1)C2`?
hERG rescue: -5; KCNK3 block: inactive; KCNQ1 inh: inactive; Kir21 inh: -0.76; KCNQ1 pot: inactive; KCNK9 block: -11*

How did O=C(NC1CC2CCCC(C1)N2C(=O)Nc1ccc(Cl)c(C(F)(F)F)c1)C1CC1 (stereo not drawn) do in these assays?
hERG rescue: -14; KCNK3 block: inactive; KCNQ1 inh: inactive; Kir21 inh: 1.3; KCNQ1 pot: inactive; KCNK9 block: inactive

What do the screens show for `CCOC(=O)CSc1nc(C(C)(C)C)nc2ccccc12`?
hERG rescue: -14; KCNK3 block: inactive; KCNQ1 inh: inactive; Kir21 inh: -3.5; KCNQ1 pot: inactive; KCNK9 block: inactive

How did Cc1nnc(NC(=O)CSc2nnnn2Cc2ccccc2)s1 do in these assays?
hERG rescue: -1; KCNK3 block: inactive; KCNQ1 inh: inactive; Kir21 inh: 0.93; KCNQ1 pot: inactive; KCNK9 block: inactive

Results for O=C(NC(=S)Nc1ccccc1N1CCOCC1)c1ccc(-c2ccccc2F)o1 ?
hERG rescue: -5; KCNK3 block: inactive; KCNQ1 inh: inactive; Kir21 inh: -1.3; KCNQ1 pot: 13*; KCNK9 block: inactive

Assay outcomes deposited in PubChem by Johns Hopkins Ion Channel Center.
